Values after ≈ are worked out from the molar mass of the structure shown. Active and inactive are the calls of the source. No cut-off for these calls is given here.
How the values were obtained:
Mycobacterium avium [1] = test: Antimycobacterial activity against isoniazid, rifampicin, ethambutol and ofloxacin-resistant Mycobacterium avium My 330/88 after 21 days; assay type: functional; conditions: My 330/88, 504 h
How it was run: (§1)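 Micromethod MIC in Šula's semisynthetic medium at 37 °C. Compounds added in DMSO at 1000 down to 0.032 µmol/L. Isoniazid standard in sterile water at 0.5–250 µmol/L. Inocula: H37Rv 10^3, M. avium 10^5, M. kansasii 10^4. Read at 14 and 21 d, plus 7 d for M. kansasii.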

Mycobacterium avium [2] = test: Antimycobacterial activity against isoniazid, rifampicin, ethambutol and ofloxacin-resistant Mycobacterium avium My 330/88 after 14 days; assay type: functional; conditions: My 330/88, 336 h; how it was run: as §1
[3] = system: Mycobacterium tuberculosis; test: Antimycobacterial activity against Mycobacterium tuberculosis H37Rv My 331/88 after 21 days; assay type: functional; conditions: H37Rv My 331/88, 504 h; how it was run: as §1
[4] = system: Mycobacterium tuberculosis; test: Antimycobacterial activity against Mycobacterium tuberculosis H37Rv My 331/88 after 14 days; assay type: functional; conditions: H37Rv My 331/88, 336 h; how it was run: as §1
[5] = system: Trichophyton mentagrophytes; test: Antifungal activity against Trichophyton mentagrophytes 445 after 120 hrs by broth microdilution method; assay type: functional; conditions: Trichophyton mentagrophytes, 445, 120 h
How it was run: (§2)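 Filamentous dermatophyte tested by broth microdilution in RPMI 1640 with glutamine, fluconazole as reference. Value expressed as IC50 relative to growth control. Read at 72 and 120 h.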

[6] = system: Trichophyton mentagrophytes; test: Antifungal activity against Trichophyton mentagrophytes 445 after 72 hrs by broth microdilution method; assay type: functional; conditions: Trichophyton mentagrophytes, 445, 72 h; how it was run: as §2
Lichtheimia corymbifera [7] = test: Antifungal activity against Absidia corymbifera 272 after 48 hrs by broth microdilution method; assay type: functional; conditions: Lichtheimia corymbifera, 272, 48 h
How it was run: (§3)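 Broth microdilution in RPMI 1640 with glutamine, fluconazole as reference. For yeasts, MIC is ≥80% growth reduction (IC80) versus control. For filamentous fungi, the value is expressed as IC50. Readings at 24 and 48 h.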

Lichtheimia corymbifera [8] = test: Antifungal activity against Absidia corymbifera 272 after 24 hrs by broth microdilution method; assay type: functional; conditions: Lichtheimia corymbifera, 272, 24 h; how it was run: as §3
Aspergillus fumigatus [9] = test: Antifungal activity against Aspergillus fumigatus 231 after 48 hrs by broth microdilution method; assay type: functional; conditions: Aspergillus fumigatus, 231, 48 h; how it was run: as §3
Aspergillus fumigatus [10] = test: Antifungal activity against Aspergillus fumigatus 231 after 24 hrs by broth microdilution method; assay type: functional; conditions: Aspergillus fumigatus, 231, 24 h; how it was run: as §3
Trichosporon asahii [11] = test: Antifungal activity against Trichosporon asahii 1188 after 48 hrs by broth microdilution method; assay type: functional; conditions: Trichosporon asahii, 1188, 48 h; how it was run: as §3
Trichosporon asahii [12] = test: Antifungal activity against Trichosporon asahii 1188 after 24 hrs by broth microdilution method; assay type: functional; conditions: Trichosporon asahii, 1188, 24 h; how it was run: as §3
Pichia kudriavzevii [13] = test: Antifungal activity against Candida krusei E28 after 48 hrs by broth microdilution method; assay type: functional; conditions: E28, 48 h; how it was run: as §3
Pichia kudriavzevii [14] = test: Antifungal activity against Candida krusei E28 after 24 hrs by broth microdilution method; assay type: functional; conditions: E28, 24 h; how it was run: as §3
Candida albicans [15] = test: Antifungal activity against Candida albicans ATCC 44859 after 48 hrs by broth microdilution method; assay type: functional; conditions: ATCC 44859, 48 h; how it was run: as §3
Candida albicans [16] = test: Antifungal activity against Candida albicans ATCC 44859 after 24 hrs by broth microdilution method; assay type: functional; conditions: ATCC 44859, 24 h; how it was run: as §3
Nakaseomyces glabratus = test: Antifungal activity against Candida glabrata 20/I at 500 micromol/L after 24 to 48 hrs by broth microdilution method; assay type: functional, organism-based; how it was run: as §3
Candida tropicalis = test: Antifungal activity against Candida tropicalis 156 at 500 micromol/L after 24 to 48 hrs by broth microdilution method; assay type: functional, organism-based; how it was run: as §3
Pseudomonas aeruginosa = test: Antibacterial activity against Pseudomonas aeruginosa CCM 1961 at 500 micromol/L after 24 to 48 hrs by broth microdilution method; assay type: functional, organism-based
How it was run: (§4)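 Broth microdilution in Mueller–Hinton broth, compounds dissolved in DMSO, tested over a dilution series from 500 downward. MIC taken as ≥95% growth reduction (IC95) versus drug-free control. Benzylpenicillin comparator. Readings at 24 and 48 h.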

Klebsiella pneumoniae [17] = test: Antibacterial activity against ESBL-positive Klebsiella pneumoniae J 14368/08 at 500 micromol/L after 24 to 48 hrs by broth microdilution method; assay type: functional, organism-based; how it was run: as §4
Klebsiella pneumoniae [18] = test: Antibacterial activity against Klebsiella pneumoniae D 11750/08 at 500 micromol/L after 24 to 48 hrs by broth microdilution method; assay type: functional, organism-based; how it was run: as §4
Escherichia coli = test: Antibacterial activity against Escherichia coli CCM 4517 at 500 micromol/L after 24 to 48 hrs by broth microdilution method; assay type: functional, organism-based; how it was run: as §4
Enterococcus sp. = test: Antibacterial activity against Enterococcus sp. J 14365/08 at 500 micromol/L after 24 to 48 hrs by broth microdilution method; assay type: functional, organism-based; how it was run: as §4
[19] = system: Staphylococcus epidermidis; test: Antibacterial activity against Staphylococcus epidermidis H 6966/08 after 48 hrs by broth microdilution method; assay type: functional; conditions: H 6966/08, 48 h; how it was run: as §4
[20] = system: Staphylococcus epidermidis; test: Antibacterial activity against Staphylococcus epidermidis H 6966/08 after 24 hrs by broth microdilution method; assay type: functional; conditions: H 6966/08, 24 h; how it was run: as §4
Staphylococcus aureus [21] = test: Antibacterial activity against methicillin-resistant Staphylococcus aureus H 5996/08 after 48 hrs by broth microdilution method; assay type: functional; conditions: H 5996/08, 48 h; how it was run: as §4
Staphylococcus aureus [22] = test: Antibacterial activity against methicillin-resistant Staphylococcus aureus H 5996/08 after 24 hrs by broth microdilution method; assay type: functional; conditions: H 5996/08, 24 h; how it was run: as §4
Staphylococcus aureus [23] = test: Antibacterial activity against Staphylococcus aureus CCM 4516/08 after 48 hrs by broth microdilution method; assay type: functional; conditions: CCM 4516/08, 48 h; how it was run: as §4
Staphylococcus aureus [24] = test: Antibacterial activity against Staphylococcus aureus CCM 4516/08 after 24 hrs by broth microdilution method; assay type: functional; conditions: CCM 4516/08, 24 h; how it was run: as §4
Mycobacterium kansasii [25] = test: Antimycobacterial activity against Mycobacterium kansasii 6509/96 after 21 days; assay type: functional; conditions: 6509/96, 504 h; how it was run: as §1
Mycobacterium kansasii [26] = test: Antimycobacterial activity against Mycobacterium kansasii 6509/96 after 14 days; assay type: functional; conditions: 6509/96, 336 h; how it was run: as §1
Mycobacterium kansasii [27] = test: Antimycobacterial activity against Mycobacterium kansasii 6509/96 after 7 days; assay type: functional; conditions: 6509/96, 168 h; how it was run: as §1
Mycobacterium kansasii [28] = test: Antimycobacterial activity against Mycobacterium kansasii My 235/80 after 21 days; assay type: functional; conditions: My 235/80, 504 h; how it was run: as §1
Mycobacterium kansasii [29] = test: Antimycobacterial activity against Mycobacterium kansasii My 235/80 after 14 days; assay type: functional; conditions: My 235/80, 336 h; how it was run: as §1
HepG2 = test: Cytotoxicity against human HepG2 cells after 24 hrs by CellTiter assay; assay type: cell-based; conditions: HepG2, 24 h
How it was run: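 HepG2 cells (passage 27–33) in MEM with 10% FBS, L-glutamine and NEAA, seeded at 1×10^4 per well. Treated next day with compounds at 0.1–100 µM (or 0.1–25 µmol/L), triplicates, <1% DMSO, for 24 h at 37 °C, 5% CO2. MTS reagent added for 2 h, absorbance read at 490 nm. IC50 taken against untreated (100%) and 10% DMSO (0%) controls.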

Mycobacterium kansasii [30] = test: Antimycobacterial activity against Mycobacterium kansasii My 235/80 after 7 days; assay type: functional; conditions: My 235/80, 168 h; how it was run: as §1

CCOP(=O)(OCC)Oc1cc(Cl)ccc1C(=O)Nc1ccc(C(F)(F)F)cc1
MIC (Mycobacterium avium [1]): 4 µM (≈ 1.81 µg/mL)
MIC (Mycobacterium avium [2]): 4 µM (≈ 1.81 µg/mL)
MIC [3]: 1 µM (≈ 0.452 µg/mL)
MIC [4]: 1 µM (≈ 0.452 µg/mL)
MIC50 [5]: 250 µM (≈ 113 µg/mL)
MIC50 [6]: 250 µM (≈ 113 µg/mL)
MIC50 (Lichtheimia corymbifera [7]): > 500 µM
MIC50 (Lichtheimia corymbifera [8]): > 500 µM
MIC50 (Aspergillus fumigatus [9]): > 500 µM
MIC50 (Aspergillus fumigatus [10]): > 500 µM
MIC80 (Trichosporon asahii [11]): > 500 µM
MIC80 (Trichosporon asahii [12]): > 500 µM
MIC80 (Pichia kudriavzevii [13]): > 500 µM
MIC80 (Pichia kudriavzevii [14]): > 500 µM
MIC80 (Candida albicans [15]): > 500 µM
MIC80 (Candida albicans [16]): > 500 µM
Activity (Nakaseomyces glabratus): inactive
Activity (Candida tropicalis): inactive
Activity (Pseudomonas aeruginosa): inactive
Activity (Klebsiella pneumoniae [17]): inactive
Activity (Klebsiella pneumoniae [18]): inactive
Activity (Escherichia coli): inactive
Activity (Enterococcus sp.): inactive
MIC95 [19]: 31.2 µM (≈ 14.1 µg/mL)
MIC95 [20]: 31.2 µM (≈ 14.1 µg/mL)
MIC95 (Staphylococcus aureus [21]): 62.5 µM (≈ 28.2 µg/mL)
MIC95 (Staphylococcus aureus [22]): 62.5 µM (≈ 28.2 µg/mL)
MIC95 (Staphylococcus aureus [23]): 31.2 µM (≈ 14.1 µg/mL)
MIC95 (Staphylococcus aureus [24]): 31.2 µM (≈ 14.1 µg/mL)
MIC (Mycobacterium kansasii [25]): 2 µM (≈ 0.904 µg/mL)
MIC (Mycobacterium kansasii [26]): 2 µM (≈ 0.904 µg/mL)
MIC (Mycobacterium kansasii [27]): 1 µM (≈ 0.452 µg/mL)
MIC (Mycobacterium kansasii [28]): 1 µM (≈ 0.452 µg/mL)
MIC (Mycobacterium kansasii [29]): 1 µM (≈ 0.452 µg/mL)
IC50 (HepG2): 2.51 µM
MIC (Mycobacterium kansasii [30]): 0.5 µM (≈ 0.226 µg/mL)

CCOP(=O)(OCC)Oc1ccc(Br)cc1C(=O)Nc1ccc(C(F)(F)F)cc1
MIC (Mycobacterium avium [1]): 8 µM (≈ 3.97 µg/mL)
MIC (Mycobacterium avium [2]): 8 µM (≈ 3.97 µg/mL)
MIC [3]: 1 µM (≈ 0.496 µg/mL)
MIC [4]: 1 µM (≈ 0.496 µg/mL)
MIC50 [5]: 250 µM (≈ 124 µg/mL)
MIC50 [6]: 250 µM (≈ 124 µg/mL)
MIC50 (Lichtheimia corymbifera [7]): > 500 µM
MIC50 (Lichtheimia corymbifera [8]): > 500 µM
MIC50 (Aspergillus fumigatus [9]): > 500 µM
MIC50 (Aspergillus fumigatus [10]): > 500 µM
MIC80 (Trichosporon asahii [11]): > 500 µM
MIC80 (Trichosporon asahii [12]): > 500 µM
MIC80 (Pichia kudriavzevii [13]): > 500 µM
MIC80 (Pichia kudriavzevii [14]): > 500 µM
MIC80 (Candida albicans [15]): > 500 µM
MIC80 (Candida albicans [16]): > 500 µM
Activity (Nakaseomyces glabratus): inactive
Activity (Candida tropicalis): inactive
Activity (Pseudomonas aeruginosa): inactive
Activity (Klebsiella pneumoniae [17]): inactive
Activity (Klebsiella pneumoniae [18]): inactive
Activity (Escherichia coli): inactive
Activity (Enterococcus sp.): inactive
MIC95 [19]: 15.6 µM (≈ 7.75 µg/mL)
MIC95 [20]: 7.81 µM (≈ 3.88 µg/mL)
MIC95 (Staphylococcus aureus [21]): 15.6 µM (≈ 7.75 µg/mL)
MIC95 (Staphylococcus aureus [22]): 15.6 µM (≈ 7.75 µg/mL)
MIC95 (Staphylococcus aureus [23]): 31.2 µM (≈ 15.5 µg/mL)
MIC95 (Staphylococcus aureus [24]): 15.6 µM (≈ 7.75 µg/mL)
MIC (Mycobacterium kansasii [25]): 2 µM (≈ 0.992 µg/mL)
MIC (Mycobacterium kansasii [26]): 2 µM (≈ 0.992 µg/mL)
MIC (Mycobacterium kansasii [27]): 2 µM (≈ 0.992 µg/mL)
MIC (Mycobacterium kansasii [28]): 2 µM (≈ 0.992 µg/mL)
MIC (Mycobacterium kansasii [29]): 2 µM (≈ 0.992 µg/mL)
IC50 (HepG2): 1.84 µM
MIC (Mycobacterium kansasii [30]): 1 µM (≈ 0.496 µg/mL)

From ChEMBL document CHEMBL3102784, “Salicylanilide diethyl phosphates: synthesis, antimicrobial activity and cytotoxicity” (Bioorg Med Chem, 2014)
